Bioassay records: PubChem BioAssay, Johns Hopkins Ion Channel Center
TRPC4 block – inhibitors of mouse TRPC4 channel, primary screen, Fluo4 calcium, HEK293 TRPC4beta/mu-opioid cells. Short transient receptor potential channel 4 (Mus musculus), Q9QUQ5. DAMGO-evoked Fluo4 calcium flux; active compounds read low. B-score at 10 µM. 300,000 tested, 0.39% active;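 active means B-score over 3 SD under the library average, no early fluorescence shift, positive overall ratio signal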
Target sequence (Q9QUQ5 whole entry, looked up): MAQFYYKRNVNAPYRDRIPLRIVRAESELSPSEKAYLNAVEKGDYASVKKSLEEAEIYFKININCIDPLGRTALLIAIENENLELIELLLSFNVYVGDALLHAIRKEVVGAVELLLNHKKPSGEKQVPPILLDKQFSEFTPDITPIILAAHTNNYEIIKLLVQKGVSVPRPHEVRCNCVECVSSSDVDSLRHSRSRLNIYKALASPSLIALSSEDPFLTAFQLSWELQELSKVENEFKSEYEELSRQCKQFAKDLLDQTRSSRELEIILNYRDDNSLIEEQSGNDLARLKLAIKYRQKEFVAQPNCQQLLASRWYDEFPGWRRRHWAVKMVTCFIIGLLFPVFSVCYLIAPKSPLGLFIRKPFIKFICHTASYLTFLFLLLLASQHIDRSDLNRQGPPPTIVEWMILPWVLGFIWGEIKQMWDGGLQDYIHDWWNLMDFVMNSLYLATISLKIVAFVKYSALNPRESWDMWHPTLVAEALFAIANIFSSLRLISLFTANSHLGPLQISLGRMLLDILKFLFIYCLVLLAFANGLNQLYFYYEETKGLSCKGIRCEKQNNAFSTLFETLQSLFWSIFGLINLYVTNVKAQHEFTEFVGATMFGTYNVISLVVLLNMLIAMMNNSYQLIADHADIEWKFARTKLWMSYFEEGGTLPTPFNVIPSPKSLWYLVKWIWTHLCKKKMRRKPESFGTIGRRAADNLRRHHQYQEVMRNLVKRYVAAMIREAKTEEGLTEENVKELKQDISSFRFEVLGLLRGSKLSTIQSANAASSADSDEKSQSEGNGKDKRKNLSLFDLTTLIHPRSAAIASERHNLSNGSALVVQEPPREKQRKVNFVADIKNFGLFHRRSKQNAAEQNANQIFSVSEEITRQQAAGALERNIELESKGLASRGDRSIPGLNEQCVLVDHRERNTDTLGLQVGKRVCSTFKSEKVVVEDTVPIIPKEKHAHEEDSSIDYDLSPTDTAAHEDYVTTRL
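Assay system: TRPC4beta/mu-opioid receptor HEK293 cell line; compound dosing: single concentration per test compound; detection: Fluo4 Ca2+ flux fluorescence; evaluation: per-well B score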
TRPC6 act – mouse TRPC6 channel activators, primary screen, cell-based, HEK293, membrane potential dye | 310,000 tested, 0.13% active | Short transient receptor potential channel 6 (Mus musculus), Q61143 | HEK293-TRPC6 membrane potential dye fluorescence; active compounds read high | B-score at 10 µM;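 active means B-score of the integrated fluorescence ratio above library mean plus 3 SD, and starting fluorescence ratio within library mean plus 5 SD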;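 further: higher score means more depolarization so channel activation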
TRPC4 agonist – activators of mouse TRPC4 channel, primary screen, Fluo4 calcium, HEK293 TRPC4beta/mu-opioid cells. Short transient receptor potential channel 4 (Mus musculus), Q9QUQ5. Fluo4 calcium fluorescence; active compounds read high. B-score at 10 µM. 310,000 tested, 0.49% active. AID 2237, 2010;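 active means B-score above 5 SD of library B-scores, and initial fluorescence ratio not above library mean plus 5 SD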;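 further: positive B-score marks a calcium rise read as TRPC4 activation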
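system = HEK293 cells stably co-expressing mouse TRPC4beta and mu-opioid receptor | schedule = Fluo4 dye loading 45 min at room temperature, 110 s recording | measure = B-scored integrated calcium fluorescence ratio | signal = Fluo4 calcium-sensitive dye fluorescence, kinetic, 1 Hz baseline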
Kir21 block – inhibitors of mouse Kir2.1 inward-rectifier potassium channel; Inward rectifier potassium channel 2 (Mus musculus), P35561; HEK293-Kir2.1, FluxOR thallium flux fluorescence; active compounds read low; B-score at 10 µM; 310,000 tested, 0.85% active; AID 1672, 2009;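 active means fluorescence ratio B-score at or below minus 3 SD of library scores, with starting-brightness B-score within 2 SD, cut at about -4.2 in these data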;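 further: channel flux triggered by added potassium and thallium sulfate stimulus; B-score of peak minus minimum fluorescence over baseline after thallium stimulus; more negative B-score means stronger Kir2.1 block with less thallium influx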
TRPC6 inh – mouse TRPC6 channel inhibitors, primary screen, cell-based, HEK293, membrane potential dye; Short transient receptor potential channel 6 (Mus musculus), Q61143; ACh-evoked depolarization; active compounds read low; B-score at 10 µM; 310,000 tested, 1.1% active; AID 2553, 2010;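 active means B-score under library mean minus 3 SD, initial fluorescence not abnormally high, positive integrated signal ratio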;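 further: B-score derived from integrated fluorescence ratio over the kinetic read; more negative B-score means stronger inhibition of depolarization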
TRPC4 PAM – positive allosteric modulators of TRPC4, primary screen, cell-based, mouse TRPC4beta, HEK293 mu-opioid, Fluo-4 calcium. Short transient receptor potential channel 4 (Mus musculus), Q9QUQ5. DAMGO EC20, Fluo-4 Ca2+ flux; active compounds read high. B-score at 10 µM. 310,000 tested, 0.42% active. AID 2227, 2009;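 active means B-score of calcium response area above 5 SD of library B-scores, with initial fluorescence ratio within 5 SD of library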;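 further: B-score of integrated fluorescence ratio over time as area under calcium response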
Active calls of the source: *; i = inactive. Sampled rows, rich in hits. Any-hit rate of the full collection: about 3%.

SMILES	TRPC4 block	TRPC6 act	TRPC4 agonist	Kir21 block	TRPC6 inh	TRPC4 PAM
CCc1c(C)nc(N2CCN(c3ccc(OC)cc3)CC2)[nH]c1=O	i	i	i	-1.3	i	i
Clc1ccc(OCCNCCc2ccccc2)cc1	i	i	98*	-1.9	i	i
COc1ccc(C(=O)NC(=S)NNC(=O)c2c(-c3ccccc3)noc2C)cc1OC	i	i	85*	0.71	i	i
Cc1nc2ccccc2n1CCOc1ccc(F)cc1	-6*	i	i	0.9	i	i
CC1CCCN(CCCNC(=O)CCn2nc(-c3ccccc3)ccc2=O)C1 (stereo not drawn)	i	i	i	-0.03	i	11*
CN1CCN(c2ccc(Cl)cc2NC(=O)/C=C/c2cccc(F)c2)CC1	i	i	i	-1.7	i	31*
Cc1cc(C)c(S(=O)(=O)NCc2ccc3c(c2)OCO3)cc1C	i	i	i	-4.3*	i	i
CC(NC(=O)C1CC1)C(c1cccs1)N1CCN(c2ccccc2)CC1 (stereo not drawn)	i	i	44*	-0.41	i	i
O=[N+]([O-])c1ccc(C[n+]2cccc(O)c2)cc1	i	i	168*	-0.6	i	i
Cc1ccc2cc(CN(CC3CCCO3)C(=S)NCc3ccco3)c(=O)[nH]c2c1C (stereo not drawn)	i	i	i	0.16	i	i
Cn1c(=O)n(C)c2cc([N+](=O)[O-])c(N3CCN(S(C)(=O)=O)CC3)cc21	i	i	i	1.5	i	i
Cc1ccc(Cl)cc1N1CCN(Cc2nc3c(c(=O)[nH]c(=O)n3C)n2CCc2ccccc2)CC1	i	i	i	2.6	i	i
COc1ccc(N2CCc3c(C)nc4c(OC)cc(OC)cc4c32)c(OC)c1	i	i	i	-3	i	i
CC(=O)N1CSCC1C(=O)NNS(=O)(=O)c1cccc(C(F)(F)F)c1 (stereo not drawn)	i	i	i	-0.05	i	i
CCN1C(=O)c2ccccc2S(=O)(=O)c2ccc(C(=O)NCCOC)cc21	i	i	i	0.74	i	i
OC(COCCOc1ccc(Br)cc1)CN1CCN(Cc2ccccc2)CC1 (stereo not drawn)	i	i	i	-7.4*	i	i
COc1ccc(Cc2noc(CN3CCN(c4ccc(Cl)cn4)CC3)n2)cc1OC	i	i	i	-0.12	i	i
COc1ccccc1CNCC(O)Cn1c2ccccc2c2ccccc21 (stereo not drawn)	i	i	80*	-13*	i	i
Cn1c2ccccc2c(=O)c2ccc(-c3ccc4c(c3)OCO4)cc21	i	i	i	1.9	i	i
CCOC(=O)C1(Cc2cccc(OC)c2)CCN(Cc2ccc3c(c2)OCCO3)CC1	i	i	56*	-1.5	i	i
CCn1c(C)nc2cc(NC(=O)Nc3cccc(C(C)=O)c3)ccc21	i	i	i	-1.5	i	i
CCOc1ccc(/C=C2\SC(=S)N(C(C(=O)O)c3ccccc3)C2=O)cc1OC (stereo not drawn)	i	i	i	-0.04	i	i
c1ccc(CC2=NCCN2)cc1	i	i	i	-1.6	i	i
C=CCn1c(SCC(=O)NCc2ccco2)nc2sc3c(c2c1=O)CCCC3	i	i	i	-0.69	i	i
O=c1oc(Nc2cccc(F)c2)nc2ccccc12	i	i	i	-1	i	i
SMILES	TRPC4 block	TRPC6 act	TRPC4 agonist	Kir21 block	TRPC6 inh	TRPC4 PAM
Cn1nc(-c2ccc(Cl)cc2)nc2c(=O)n(C)c(=O)nc1-2	i	i	i	-1	-5.1*	i
CCc1nc(SCc2ccccc2C#N)n[nH]1	i	i	i	-0.56	i	i
COc1ccc(C(Nc2ccccn2)c2c(NC(=O)c3ccco3)sc(C)c2C)cc1OC (stereo not drawn)	-6*	i	i	-1.3	i	i
O=C(/C(=N/N=C/c1ccc(O)c(O)c1)c1ccccc1)c1ccccc1	i	i	i	-4.8*	i	i
CSCCC(NC(=O)COc1ccccc1)C(=O)NCC1COc2ccccc2O1 (stereo not drawn)	i	i	i	-2.2	i	i
O=C(O)Cc1cn(-c2ccccc2)nc1-c1ccccc1	i	i	i	-0.47	i	i
CCOc1ccc(OCC(=O)OCC(=O)N(CC(C)C)c2c(N)n(Cc3ccccc3)c(=O)[nH]c2=O)cc1	i	i	i	0.18	i	i
CN1CCN(C(c2cccc(Cl)c2)c2ccccc2Cl)CC1 (stereo not drawn)	i	i	i	-4.4*	i	i
Cc1cc(C)c(C(=O)c2ccc(C(=O)N(C(C)C)C(C)C)cc2)c(C)c1	i	i	i	0.04	i	10*
O=C(c1cc2c(s1)-c1ccccc1S(=O)(=O)C2)N1CCN(Cc2ccccc2)CC1	i	i	i	0.28	i	10*
OCCC1CN(Cc2nc3ccccc3s2)CCN1CCc1ccccc1 (stereo not drawn)	i	i	60*	-0.35	i	i
Clc1ccc(Cn2ncc3c(NCc4ccccc4)ncnc32)c(Cl)c1	i	i	i	0	i	i
CC(C)C[C@@H]1NC(=O)[C@H](Cc2ccc(O)cc2)NC(=O)[C@H](CCC(N)=O)NC(=O)c2cc([N+](=O)[O-])cc(I)c2NCC[C@@H](C(N)=O)NC1=O	i	i	i	0.35	i	i
Fc1ccc(-n2c(Cc3cccs3)n[nH]c2=S)cc1Cl	i	i	i	-4.2*	i	i
